The test system of series [1] is Homo sapiens. The series is described as follows: Half life in chronic hepatitis B virus infected patient assessed as (1-((2-amino-9H-purin-9-yl)methyl)cyclopropoxy)me at 240 mg, po qd for 4 weeks by LC-MS analysis. As to conditions: in vivo, 672 h. The class given is ADME, organism-based. An outline of the steps: (§1)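 CHB patients given LB80380 orally once daily for 4 weeks. Plasma was sampled on day 1 and at steady state (weeks 2–4), predose and 0.5, 1, 2, 3, 4, 6, 8 and 24 h postdose. LB80331 was measured by validated LC-MS/MS (LLOQ 5 ng/ml). Terminal-phase apparent t1/2 came from noncompartmental analysis and was flagged if extrapolated AUC exceeded 20% of AUC0-24.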

The test system of series [2] is Homo sapiens. The series is described as follows: Tmax in chronic hepatitis B virus infected patient assessed as (1-((2-amino-9H-purin-9-yl)methyl)cyclopropoxy)me at 120 mg, po qd for 4 weeks by LC-MS analysis. The class given is ADME, organism-based. As to conditions: in vivo, 672 h. An outline of the steps: (§2)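 Daily oral LB80380 was given to CHB patients over 4 weeks. Blood was drawn on day 1 and at steady state (weeks 2–4), predose and 0.5–24 h postdose. Plasma LB80331 (LLOQ 5 ng/ml) and LB80317 (LLOQ 10 ng/ml) were measured by LC-MS/MS after protein-precipitation extraction. Tmax was taken by noncompartmental analysis.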

Series [3] has as its system Liver. The series is described as follows: AUC (0 to 36 hrs) in CD-1 mouse liver assessed as (1-((2-amino-9H-purin-9-yl)methyl)cyclopropoxy)me at 30 mg/kg, po administered as single dose by LC-MS analysis. The class given is ADME, organism-based. Details: time < 36 hr, dose 30 mg/kg, route oral. The following applies: in vivo. The gist of the method:
(§3)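 Male CD-1 mice given a single oral dose in 100% PEG 400. Samples extracted with perchloric acid and neutralized with ammonium bicarbonate. One aliquot assayed for the free analyte; the other treated with calf intestinal phosphatase to give the total including di-/triphosphates. Analysis by LC-MS/MS.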

Series [4] concerns Homo sapiens. The series is described as follows: Half life in chronic hepatitis B virus infected patient assessed as (1-((2-amino-9H-purin-9-yl)methyl)cyclopropoxy)me at 30 mg, po qd for 4 weeks by LC-MS analysis. As to conditions: in vivo, 672 h. The class given is ADME, organism-based. The gist of the method: as §1
Series [5] has as its system Liver. Put plainly: Tmax in CD-1 mouse liver assessed as (1-((2-amino-9H-purin-9-yl)methyl)cyclopropoxy)me at 30 mg/kg, po administered as single dose by LC-MS analysis. The class given is ADME, organism-based. Details: dose 30 mg/kg, route oral. The following applies: in vivo. The gist of the method: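 Male CD-1 mice received 30 mg/kg orally in 100% PEG 400. Plasma and snap-frozen liver were taken from 3 mice per time point at 1, 2, 4, 6, 10, 24 and 36 h. Samples were extracted with perchloric acid and neutralized with ammonium bicarbonate. Free LB80331/LB80317 was measured directly by LC-MS/MS; total, including di- and triphosphates, was measured after calf intestinal phosphatase treatment.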

In series [6] the test system is Plasma. The series is described as follows: Cmax in CD-1 mouse plasma assessed as (1-((2-amino-9H-purin-9-yl)methyl)cyclopropoxy)me at 30 mg/kg, po administered as single dose by LC-MS analysis. The class given is ADME, organism-based. Set-up: dose 30 mg/kg, route oral. As to conditions: in vivo. An outline of the steps: as §3
Series [7] deals with Plasma. The series is described as follows: Half life in CD-1 mouse plasma assessed as (1-((2-amino-9H-purin-9-yl)methyl)cyclopropoxy)me at 30 mg/kg, po administered as single dose by LC-MS analysis. The class given is ADME, organism-based. Set-up: dose 30 mg/kg, route oral. As to conditions: in vivo. The gist of the method:
as §3

Series [8] has as its system Homo sapiens. Put plainly: Tmax in chronic hepatitis B virus infected patient assessed as (1-((2-amino-9H-purin-9-yl)methyl)cyclopropoxy)me at 60 mg, po qd for 4 weeks by LC-MS analysis. The class given is ADME, organism-based. As to conditions: in vivo, 672 h. The gist of the method: as §2
The test system of series [9] is Homo sapiens. Put plainly: Cmax in chronic hepatitis B virus infected patient assessed as (1-((2-amino-9H-purin-9-yl)methyl)cyclopropoxy)me at 120 mg, po qd for 4 weeks by LC-MS analysis. The class given is ADME, organism-based. As to conditions: in vivo, 672 h. Set-up: dose 120 mg, route oral. The gist of the method: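 CHB patients, oral once daily for 4 weeks. Plasma sampled at steady state (weeks 2–4), predose and at 0.5, 1, 2, 3, 4, 6, 8 and 24 h postdose. LB80331 measured by validated LC-MS/MS (LLOQ 5 ng/ml) after protein precipitation with a stable-isotope internal standard. Cmax by noncompartmental analysis.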

Series [10] relates to Homo sapiens. The series is described as follows: Ratio of AUC (0 to infinity) in high fat diet fed healthy human to AUC (0 to infinity) in fasted healthy human assessed as (1-((2-amino-9H-purin-9-yl)methyl)cyclopropoxy)me at 60 mg, po administered as single dose by LC-MS analysis. The following applies: in vivo.
The subject of series [11] is Liver. Put plainly: Half life in CD-1 mouse liver assessed as (1-((2-amino-9H-purin-9-yl)methyl)cyclopropoxy)me at 30 mg/kg, po administered as single dose by LC-MS analysis. The class given is ADME, organism-based. Details: dose 30 mg/kg, route oral. As to conditions: in vivo. An outline of the steps: as §3
Series [12] relates to Homo sapiens. The series is described as follows: AUC (0 to infinity) in chronic hepatitis B virus infected patient assessed as (1-((2-amino-9H-purin-9-yl)methyl)cyclopropoxy)me at 30 mg, po administered as single dose by LC-MS analysis. The class given is ADME, organism-based, Plasma. Details: dose 30 mg, time infinity, route oral. As to conditions: in vivo. The gist of the method:
(§4)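 CHB patients (HBsAg/HBeAg positive), six per dose cohort, given a first oral dose on day 1. Plasma sampled at baseline. Analysis by validated LC-MS/MS after protein precipitation with a stable-isotope internal standard; LLOQ 5 ng/ml for LB80331. Noncompartmental analysis gives Cmax and AUC0-∞.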

Series [13] deals with Liver. Put plainly: Cmax in CD-1 mouse liver assessed as di- and triphosphates of (1-((2-amino-9H-purin-9-yl)methyl)cyclopropoxy)me at 30 mg/kg, po administered as single dose by LC-MS analysis. Details: dose 30 mg/kg, route oral. The class given is ADME, organism-based. The following applies: in vivo. An outline of the steps:
as §3

In series [14] the test system is Homo sapiens. Put plainly: Half life in chronic hepatitis B virus infected patient assessed as (1-((2-amino-9H-purin-9-yl)methyl)cyclopropoxy)me at 240 mg, po administered as single dose by LC-MS analysis. The class given is ADME, organism-based. As to conditions: in vivo. An outline of the steps: as §1
Series [15] deals with Liver. Put plainly: AUC (0 to infinity) in CD-1 mouse liver assessed as (1-((2-amino-9H-purin-9-yl)methyl)cyclopropoxy)me at 30 mg/kg, po administered as single dose by LC-MS analysis. The class given is ADME, organism-based. Set-up: time infinity, dose 30 mg/kg, route oral. As to conditions: in vivo. An outline of the steps: as §3
Series [16] has as its system Homo sapiens. The series is described as follows: Half life in chronic hepatitis B virus infected patient assessed as (1-((2-amino-9H-purin-9-yl)methyl)cyclopropoxy)me at 60 mg, po administered as single dose by LC-MS analysis. The class given is ADME, organism-based. As to conditions: in vivo. An outline of the steps:
as §1

Series [17] relates to Homo sapiens. Put plainly: AUC (0 to infinity) in chronic hepatitis B virus infected patient assessed as (1-((2-amino-9H-purin-9-yl)methyl)cyclopropoxy)me at 240 mg, po administered as single dose by LC-MS analysis. The class given is ADME, organism-based, Plasma. Details: dose 240 mg, route oral, time infinity. The following applies: in vivo. An outline of the steps: as §4

Series [18] concerns Homo sapiens. Put plainly: Cmax in chronic hepatitis B virus infected patient assessed as (1-((2-amino-9H-purin-9-yl)methyl)cyclopropoxy)me at 30 mg, po administered as single dose by LC-MS analysis. The class given is ADME, organism-based. Set-up: dose 30 mg, route oral. The following applies: in vivo. An outline of the steps:
as §4

In series [19] the test system is Homo sapiens. Put plainly: Tmax in chronic hepatitis B virus infected patient assessed as (1-((2-amino-9H-purin-9-yl)methyl)cyclopropoxy)me at 240 mg, po qd for 4 weeks by LC-MS analysis. As to conditions: in vivo, 672 h. The class given is ADME, organism-based. An outline of the steps:
as §2

Series [20] has as its system Homo sapiens. The series is described as follows: Oral clearance in chronic hepatitis B virus infected patient assessed as (1-((2-amino-9H-purin-9-yl)methyl)cyclopropoxy)me at 240 mg, po administered as single dose by LC-MS analysis. The class given is ADME, organism-based. As to conditions: in vivo. An outline of the steps: (§5)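 Oral LB80380 was given once daily for 4 weeks to CHB patients. Plasma LB80331 was quantified by validated LC-MS/MS after protein precipitation, with stable-isotope internal standard, at baseline and steady state (weeks 2–4), 0–24 h postdose. Noncompartmental CL/F was calculated as dose (adjusted for LB80380/LB80331 molecular weights) divided by AUC (AUC0-∞ single dose; AUC0-24 steady state).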

Series [21] has as its system Homo sapiens. Put plainly: Oral clearance in chronic hepatitis B virus infected patient assessed as (1-((2-amino-9H-purin-9-yl)methyl)cyclopropoxy)me at 120 mg, po administered as single dose by LC-MS analysis. As to conditions: in vivo. The class given is ADME, organism-based. The gist of the method:
as §5

In general, Tmax refers to the time from dosing to the highest level. As a reminder, the AUC is the area under the concentration-time curve, a measure of exposure. One may read the Cmax as the maximum level reached in the sampled fluid or tissue. What is called CL/F is the apparent clearance, not corrected for the fraction that reaches the circulation. As for `Nc1ncc2ncn(CC3(OCP(=O)(O)O)CC3)c2n1` [BESIFOVIR], the t1/2 turned out to be 3.3 h in the series with Homo sapiens [1]; 2.5 h in the series on Homo sapiens [4]; 2 h in the series on Plasma [7]; 2.8 h in the series with Liver [11]; 3 h in the series on Homo sapiens [14]; 3 h in the series with Homo sapiens [16]. The Tmax is 1 h in the series with Homo sapiens [2], 1 h in the series on Liver [5], 2 h in the series with Homo sapiens [8] and 2 h in the series with Homo sapiens [19]. In addition, the AUC in the series on Liver [3] was 102 µM·h; in the series with Homo sapiens [12] it was 1069 ng·h/mL; in the series on Liver [15], 102 µM·h; in the series on Homo sapiens [17], 6302 ng·h/mL. Further, the Cmax with Plasma [6] worked out at 6 µM; in the series on Homo sapiens [9], 696 ng/mL; in the series with Liver [13], 17 µM; in the series on Homo sapiens [18], 200 ng/mL. Moreover, the “Ratio AUC” value with Homo sapiens [10] is reported as 1.1. For the same compound, the CL/F with Homo sapiens [20] turned out to be 363 mL/min; in the series with Homo sapiens [21], 273 mL/min.

Source of the values: ChEMBL document CHEMBL1649179, “Pharmacokinetics of LB80331 and LB80317 following oral administration of LB80380, a new antiviral agent for chronic hepatitis B (CHB), in healthy adult subjects, CHB patients, and mice” (Antimicrob Agents Chemother, 2009).
